Results taken from ChEMBL document CHEMBL6134793, “Synthesis and structure-activity study of the antimicrobial lipopeptide brevibacillin” (RSC Med Chem, 2024).
≈ marks a conversion by molar mass, not a printed value. Calls of active or inactive are those of the source. The calls are words filed in the database; no cut-off is given here.

Tests used:
Escherichia coli = experiment: Antimicrobial activity against Escherichia coli ATCC 25922 assessed as growth inhibition by microdilution assay; type: functional
How it was run: (§1)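 Twofold serial microdilution of peptide (stocks 2 mg mL−1, diluted to 512 μg mL−1 in water with 10% DMSO) in strain medium, about 1 × 10^4 cfu per well. Media: TSB 20 h 37 °C (S. aureus, L. monocytogenes, B. subtilis, E. faecalis); LB 20 h 37 °C (P. aeruginosa, S. enterica, E. coli); Brucella 48 h 37 °C (C. coli). A595 read; MIC = lowest concentration with no visible growth; triplicate.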

Pseudomonas aeruginosa [1] = experiment: Antimicrobial activity against Pseudomonas aeruginosa ATCC […] assessed as growth inhibition at 128 ug/ml by radial diffusion assay; type: functional, organism-based; conditions: dose 128.0 µg/ml
How it was run: (§2)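 Agar well diffusion. Overnight cultures inoculated at 1% into 0.75% soft agar (TSB for S. aureus, LB for P. aeruginosa). Each well received 80 μL of peptide at 128 μg mL−1 in water with 10% DMSO; 10% DMSO served as negative control. Inhibition zone diameter scored after strain-specific incubation.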

Listeria monocytogenes = experiment: Antimicrobial activity against Listeria monocytogenes ATCC 19111 assessed as growth inhibition by microdilution assay; type: functional; how it was run: as §1
Pseudomonas aeruginosa [2] = experiment: Antimicrobial activity against Pseudomonas aeruginosa ATCC […] assessed as growth inhibition by microdilution assay; type: functional; how it was run: as §1
[3] = Antimicrobial activity against Salmonella enterica serovar Newport ATCC 6962 assessed as growth inhibition by microdilution assay; type: functional, Salmonella enterica subsp. enterica serovar Newport; how it was run: as §1
[4] = Cytotoxicity against human Caco-2 cells assessed as inhibition of cell viability incubated for 48 hrs by Cell Titer GLO assay; type: toxicity, cell-based
How it was run: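 Caco-2 cells in DMEM with 10% FCS, seeded 25 000 per well, adhered overnight, then given peptide at 2–256 μg mL−1 in complete medium for 48 h at 37 °C, 5% CO2. Controls: cisplatin 125 μM; 0.1% DMSO medium. Viability by ATP luminescence (CellTiter-Glo) versus untreated cells; IC50 from dose–response; mean ± SEM of at least three independent experiments.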

Staphylococcus aureus [5] = experiment: Antimicrobial activity against Staphylococcus aureus ATCC 6538 assessed as growth inhibition at 128 ug/ml by radial diffusion assay; type: functional, organism-based; conditions: dose 128.0 µg/ml; how it was run: as §2
Enterococcus faecalis = experiment: Antimicrobial activity against Enterococcus faecalis ATCC 29212 assessed as growth inhibition by microdilution assay; type: functional; how it was run: as §1
Staphylococcus aureus [6] = experiment: Antimicrobial activity against Staphylococcus aureus ATCC 6538 assessed as growth inhibition by microdilution assay; type: functional; how it was run: as §1
Clostridium perfringens = experiment: Antimicrobial activity against Clostridium perfringens ATCC 3628 assessed as growth inhibition by microdilution assay; type: functional
How it was run: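 Broth microdilution: twofold serial peptide dilutions in reinforced clostridial medium (RCM), seeded with about 1 × 10^4 cfu per well, incubated 20 h at 37 °C. Working solution 512 μg mL−1 made from a 2 mg mL−1 stock in water with 10% DMSO. Growth read as absorbance at 595 nm. MIC taken as the lowest concentration giving complete inhibition of visible growth; run in triplicate.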

Campylobacter coli [7] = experiment: Antimicrobial activity against Campylobacter coli ATCC 33559 assessed as growth inhibition by microdilution assay; type: functional; how it was run: as §1
[8] = Hemolytic activity in human erythrocytes at 256 ug/ml measured after 1 hr by absorbance based assay relative to control; type: toxicity, cell-based, Erythrocyte; conditions: at 256 µg/mL, read-out: Activity
How it was run: (§3)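 Washed human donor erythrocytes at 1% hematocrit in PBS pH 7.4 exposed to twofold peptide dilutions (final 2–256 μg mL−1, up to 1% DMSO) for 1 h at 37 °C. After centrifugation, supernatant A405 read. % hemolysis relative to PBS (0%) and 1% Triton X-100 (100%). Triplicate; mean ± SEM.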

[9] = Hemolytic activity in human erythrocytes at 128 ug/ml measured after 1 hr by absorbance based assay relative to control; type: toxicity, cell-based, Erythrocyte; conditions: at 128 µg/mL, read-out: Activity; how it was run: as §3
Bacillus subtilis = experiment: Antimicrobial activity against Bacillus subtilis ATCC 23957 assessed as growth inhibition by microdilution assay; type: functional; how it was run: as §1
Campylobacter coli [10] = experiment: Bacteriostatic activity against Campylobacter coli ATCC 33559 measured after 48 hrs by microdilution assay; type: functional, organism-based
How it was run: (§4)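 MIC wells showing complete inhibition were sampled, 10 μL spread on agar and incubated 48 h under strain conditions; MBC = lowest concentration giving no growth on agar. MIC by broth microdilution (TSB 20 h 37 °C for S. aureus; Brucella 48 h 37 °C for C. coli). Triplicate.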

Staphylococcus aureus [11] = experiment: Bactericidal activity against Staphylococcus aureus ATCC 6538 measured after 48 hrs by microdilution assay; type: functional, organism-based; how it was run: as §4
Campylobacter coli [12] = experiment: Bacteriostatic activity against Campylobacter coli ATCC 33559 assessed as MBC/MIC ratio by microdilution assay; type: functional; how it was run: as §4

| SMILES | MIC (Escherichia coli) [µg/mL] | growth inhibition (qualitative call) (Pseudomonas aeruginosa [1]) | MIC (Listeria monocytogenes) [µg/mL] | MIC (Pseudomonas aeruginosa [2]) [µg/mL] | MIC [3] [µg/mL] | IC50 at 48 h [4] [µg/mL] | growth inhibition (qualitative call) (Staphylococcus aureus [5]) | MIC (Enterococcus faecalis) [µg/mL] | MIC (Staphylococcus aureus [6]) [µg/mL] | MIC (Clostridium perfringens) [µg/mL] | MIC (Campylobacter coli [7]) [µg/mL] | hemolysis at 1 h, 256 ug/ml [8] [%] | hemolysis at 1 h, 128 ug/ml [9] [%] | MIC (Bacillus subtilis) [µg/mL] | Activity (Campylobacter coli [10]) | Activity (Staphylococcus aureus [11]) | Ratio (Campylobacter coli [12]) |
| --- | --- | --- | --- | --- | --- | --- | --- | --- | --- | --- | --- | --- | --- | --- | --- | --- | --- |
| CC[C@H](NC(=O)[C@@H](NC(C)=O)[C@@H](C)CC)C(=O)N[C@@H](CC(C)C)C(=O)N[C@H](CCCN)C(=O)N[C@H](C(=O)N[C@H](C(=O)N[C@H](C(=O)N[C@H](CCCCN)C(=O)N[C@H](C(=O)N[C@H](C(=O)N[C@@H](CCCCN)C(=O)N[C@H](Cc1ccc(O)cc1)C(=O)N[C@@H](CC(C)C)C(=O)N[C@H](C(N)=O)C(C)C)C(C)C)C(C)C)C(C)C)[C@@H](C)CC)[C@@H](C)CC | > 128 | inactive | > 128 | > 128 | > 128 | 14.9 (≈ 9.08 µM) | inactive | > 128 | > 128 | > 128 | > 128 | 38.2 | 23.3 | > 128 | – | – | – |
| C/C=C(/NC(=O)[C@@H](O)[C@@H](C)CC)C(=O)N[C@@H](CC(C)C)C(=O)N[C@H](CCCN)C(=O)N[C@H](C(=O)N[C@H](C(=O)N[C@H](C(=O)N[C@H](CCCCN)C(=O)N[C@H](C(=O)N[C@H](C(=O)N[C@@H](CCCCN)C(=O)N[C@H](Cc1ccc(O)cc1)C(=O)N[C@@H](CC(C)C)C(=O)N[C@H](C(N)=O)C(C)C)C(C)C)C(C)C)C(C)C)[C@@H](C)CC)[C@@H](C)CC | > 128 | Not active; Exhibited Small Decrease In Activity | 2 | 4 | > 128 | 16.6 (≈ 10.4 µM) | Not active; Exhibited Small Decrease In Activity | 16 | 8 | 16 | > 128 | 30.1 | 11.8 | 4 | – | – | – |
| C/C=C(/NC(=O)[C@@H](O)[C@@H](C)CC)C(=O)N[C@@H](CC(C)C)C(=O)N[C@H](CCCN)C(=O)N[C@H](C(=O)N[C@H](C(=O)N[C@H](C(=O)N[C@H](CCCCN)C(=O)N[C@H](C(=O)N[C@H](C(=O)N[C@@H](CCCCN)C(=O)N[C@H](Cc1ccc(O)cc1)C(=O)N[C@@H](CC(C)C)C(=O)N[C@H](CO)C(C)C)C(C)C)C(C)C)C(C)C)[C@@H](C)CC)[C@@H](C)CC | 32 | Active | 2 | 1 | 64 | 10.9 (≈ 6.88 µM) | Active | 4 | 2 | 4 | 8 | 25.2 | 9.6 | 1 | Active | Active | – |
| CC[C@H](NC(=O)[C@@H](O)[C@@H](C)CC)C(=O)N[C@@H](CC(C)C)C(=O)N[C@H](CCCN)C(=O)N[C@H](C(=O)N[C@H](C(=O)N[C@H](C(=O)N[C@H](CCCCN)C(=O)N[C@H](C(=O)N[C@H](C(=O)N[C@@H](CCCCN)C(=O)N[C@H](Cc1ccc(O)cc1)C(=O)N[C@@H](CC(C)C)C(=O)N[C@H](CO)C(C)C)C(C)C)C(C)C)C(C)C)[C@@H](C)CC)[C@@H](C)CC | > 128 | Not active; Exhibited Small Decrease In Activity | 0.5 | 1 | > 128 | 10 (≈ 6.3 µM) | Not active; Exhibited Small Decrease In Activity | 2 | 1 | 2 | 4 | 58.7 | 15.5 | 1 | – | – | 8 |
